Experimental data pooled from the literature.
Protocols differ between the studies behind these lines.
CHRM2: Muscarinic acetylcholine receptor M2 (CHRM2, Homo sapiens, UniProt P08172)
TMPRSS13: TMPRSS13 (Homo sapiens, UniProt Q9BYE2)
PNLIP: Pancreatic triacylglycerol lipase (PNLIP, Sus scrofa, UniProt P00591)

C[C@H](CCCOS(=O)(=O)O)[C@H]1CC[C@H]2[C@@H]3CC[C@H]4C[C@@H](O)CC[C@]4(C)[C@H]3CC[C@]12C  IC50 (CHRM2; cAMP; antagonist): 9050 nM
CS(=O)(=O)N[C@@H](CCC(N)=O)C(=O)N[C@@H](Cc1ccccc1)C(=O)N[C@@H](CCCNC(=N)N)C(=O)c1nccs1  Ki (TMPRSS13; cell-free assay): 355 nM
OB1OCc2cc(F)ccc21  IC50 (Carbapenem-hydrolyzing beta-lactamase KPC (KPC-2, Klebsiella pneumoniae, UniProt Q9F663); enzyme activity; inhibitor): 1100 nM
C[C@H](NC(=O)[C@H](CCC(N)=O)NC(=O)CCCCNC(=N)N)C(=O)N[C@@H](CCCNC(=N)N)C(=O)c1nc2ccccc2s1  Ki (TMPRSS13; cell-free assay): 33 nM
O=C1Nc2ccc3ncsc3c2/C1=C/c1cnc[nH]1  IC50 (Serine/threonine-protein kinase Nek7 (NEK7, Homo sapiens, UniProt Q8TDX7); enzyme activity; inhibitor): 11900 nM
C=CCc1ccc(O)c(-c2cc(CC=C)ccc2O)c1  IC50 (PNLIP; enzyme activity; inhibitor; fluorescence): 3240 nM
[2H]c1c([2H])c([C@]2([2H])CCCN2C(=O)C(C)(C)Oc2ccc3cn[nH]c3c2)c([2H])c([2H])c1C([2H])([2H])[2H]  IC50 (Receptor-interacting serine/threonine-protein kinase 1 (RIPK1, Homo sapiens, UniProt Q13546); enzyme activity; inhibitor): 1.8 nM
COc1c2c(cc3c1-c1c(cc4c(c1OC)OCO4)C[C@H](C)[C@H](C)C3)OCO2  IC50 (PNLIP; enzyme activity; inhibitor; fluorescence): 8650 nM
COc1cc2c(cc1OC)CN(CCc1ccc(NC(=O)c3cccc4c(=O)c5cccc(OC)c5[nH]c34)cc1)CC2  Ki (CHRM2; cell-free assay): 466 nM
